Source: ChEMBL document CHEMBL1128416, “Synthesis and evaluation of 6,7-dihydroxy-2,3,4,8,9,13b-hexahydro-1H- benzo[6,7]cyclohepta[1,2,3-ef][3]benzazepine, 6,7-dihydroxy- 1,2,3,4,8,12b-hexahydroanthr[10,4a,4-cd]azepine, and 10-(aminomethyl)-9,10- dihydro-1,2-dihydroxyanthracene as conformationally restricted analogs of …” (J Med Chem, 1995)

Columns and labels:
Conditions in all cases: Striatum; Membrane
[1] = molecular target: D(1A) dopamine receptor (Rattus norvegicus) (UniProt P18901); experiment: Binding affinity to the dopamine receptor D1 by displacing [3H]-SCH- 23390 radio-ligand in rat striatal membranes by using radioligand competition assay.; assay type: cell membranes
Procedure, shortened: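 Striata from male Sprague-Dawley rats (200–400 g), fresh or stored at -70 °C. Homogenized in ice-cold 50 mM HEPES with 4.0 mM MgCl2, pH 7.4, washed twice by centrifugation at 27000g, and resuspended at ~2.0 mg wet weight/mL. Membranes were incubated with 0.3 nM [3H]SCH 23390 and increasing test concentrations for 15 min at 37 °C. Nonspecific binding defined with 1 μM SCH 23390. Filtered, scintillation counted, IC50 derived.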

[2] = molecular target: D(2) dopamine receptor (Rattus norvegicus) (UniProt P61169); experiment: Binding affinity towards Dopamine receptor D2 by displacing [3H]spiperone radio-ligand in rat striatal membranes by using radioligand competition assay.; assay type: cell membranes
Procedure, shortened: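 Same rat striatal membrane preparation as the D1 assay: HEPES/MgCl2 buffer, pH 7.4, 37 °C incubation, filtration and scintillation counting. [3H]spiperone was the radioligand, competed with increasing test concentrations. IC50 derived from the displacement data.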

[3] = molecular target: D(1A) dopamine receptor (Rattus norvegicus) (UniProt P18901)

Sequence of D(1A) dopamine receptor (Rattus norvegicus) (P18901 whole entry): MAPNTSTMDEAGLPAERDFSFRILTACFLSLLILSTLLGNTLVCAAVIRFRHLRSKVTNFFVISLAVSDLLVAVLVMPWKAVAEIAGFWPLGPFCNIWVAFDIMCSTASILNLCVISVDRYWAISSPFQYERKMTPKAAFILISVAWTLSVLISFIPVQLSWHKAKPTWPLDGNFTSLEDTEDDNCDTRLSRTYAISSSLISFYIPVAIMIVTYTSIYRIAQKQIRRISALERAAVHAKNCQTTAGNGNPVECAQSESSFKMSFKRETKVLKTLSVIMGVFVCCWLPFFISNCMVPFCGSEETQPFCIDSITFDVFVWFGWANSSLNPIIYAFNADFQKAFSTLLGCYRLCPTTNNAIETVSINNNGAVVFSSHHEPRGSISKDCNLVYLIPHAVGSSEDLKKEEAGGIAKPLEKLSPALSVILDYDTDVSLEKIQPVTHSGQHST
Sequence of D(2) dopamine receptor (Rattus norvegicus) (P61169 whole entry): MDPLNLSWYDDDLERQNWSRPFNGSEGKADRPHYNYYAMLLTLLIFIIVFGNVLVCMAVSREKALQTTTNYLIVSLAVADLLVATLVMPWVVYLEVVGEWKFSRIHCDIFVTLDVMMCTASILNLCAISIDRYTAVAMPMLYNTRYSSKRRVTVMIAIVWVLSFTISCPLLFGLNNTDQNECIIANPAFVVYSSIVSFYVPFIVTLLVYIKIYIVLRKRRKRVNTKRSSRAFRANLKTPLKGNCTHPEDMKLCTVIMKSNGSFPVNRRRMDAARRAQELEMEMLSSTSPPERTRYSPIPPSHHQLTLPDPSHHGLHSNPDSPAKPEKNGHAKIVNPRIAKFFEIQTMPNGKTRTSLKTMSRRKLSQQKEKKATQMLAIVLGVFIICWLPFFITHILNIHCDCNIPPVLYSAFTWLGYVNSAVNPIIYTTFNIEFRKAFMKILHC

Oc1cc2c(cc1O)[C@@H](c1ccccc1)CNCC2
K0.5 [1]: 11.1 nM | K0.5 [2]: 1870 nM

Oc1cc2c(cc1O)[C@H]1c3ccccc3CN[C@@H]1CC2
K0.5 [3]: 2.4 nM | K0.5 [2]: 29 nM

Oc1cc2c3c(c1O)CCc1ccccc1C3CNCC2 (stereo not given)
K0.5 [1]: 372 nM | K0.5 [2]: 2150 nM

NCC1c2ccccc2Cc2c1ccc(O)c2O (stereo not given)
K0.5 [1]: > 2500 nM | K0.5 [2]: > 2500 nM

Oc1cc2c3c(c1O)Cc1ccccc1C3CNCC2 (stereo not given)
K0.5 [1]: 590 nM | K0.5 [2]: 1250 nM
